Measured values taken from ChEMBL document CHEMBL3259574, “Environmentally benign synthesis and antimicrobial study of novel chalcogenophosphates” (Bioorg Med Chem Lett, 2014).

Legend:
Staphylococcus aureus = assay: Antimicrobial activity against Staphylococcus aureus MTCC1430 assessed as zone diameter at 100 ug/ml after 24 hrs incubation by agar diffusion as say cup method; format: functional; settings: MTCC1430, 24 h, read-out: DIZ
Summary of the method: (§1)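 Agar cup diffusion on nutrient agar plates. Solidified plates were spread with 0.1% cell suspension (10^6 CFU/mL) of the test organism and held 15 min, then 6 mm wells were cut. Samples at 100 µg/mL in DMSO went into the wells, and plates were incubated 24 h at 30–35 °C. Inhibition zone diameter was measured in mm by digital vernier caliper. Triplicate parallel sets gave mean ± standard deviation, compared by ANOVA with Tukey test (P < 0.01).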

Bacillus subtilis = assay: Antimicrobial activity against Bacillus subtilis MTCC121 assessed as zone diameter at 100 ug/ml after 24 hrs incubation by agar diffusion as say cup method; format: functional; settings: MTCC121, 24 h, read-out: DIZ; summary of the method: as §1
Pisum sativum [1] = assay: Toxicity in pea seed germination assessed as seedling length; format: organism-based; settings: lathyrus oleraceus, in vivo
Cicer arietinum [2] = assay: Toxicity in gram seed germination assessed as seedling fresh weight; format: organism-based; settings: in vivo
Candida albicans = assay: Antimicrobial activity against Candida albicans MTCC227 assessed as zone diameter at 100 ug/ml after 24 hrs incubation by agar diffusion as say cup method; format: functional; settings: MTCC227, 24 h, read-out: DIZ; summary of the method: as §1
Vigna mungo = assay: Toxicity in mung seed germination assessed as seedling fresh weight; format: organism-based; settings: in vivo
Cicer arietinum [3] = assay: Toxicity in gram seed germination assessed as seedling length; format: organism-based; settings: in vivo
Pseudomonas aeruginosa = assay: Antimicrobial activity against Pseudomonas aeruginosa MTCC424 assessed as zone diameter at 100 ug/ml after 24 hrs incubation by agar diffusion as say cup method; format: functional; settings: MTCC424, 24 h, read-out: DIZ; summary of the method: as §1
Escherichia coli = assay: Antimicrobial activity against Escherichia coli MTCC1610 assessed as zone diameter at 100 ug/ml after 24 hrs incubation by agar diffusion as say cup method; format: functional; settings: MTCC1610, 24 h, read-out: DIZ; summary of the method: as §1
Pisum sativum [4] = assay: Toxicity in pea seed germination assessed as seedling fresh weight; format: organism-based; settings: lathyrus oleraceus, in vivo

| Structure (SMILES) | zone of inhibition at 100 µg/mL (Staphylococcus aureus) | zone of inhibition at 100 µg/mL (Bacillus subtilis) | Activity (Pisum sativum [1]) | Activity (Cicer arietinum [2]) | zone of inhibition at 100 µg/mL (Candida albicans) | Activity (Vigna mungo) | Activity (Cicer arietinum [3]) | zone of inhibition at 100 µg/mL (Pseudomonas aeruginosa) | zone of inhibition at 100 µg/mL (Escherichia coli) | Activity (Pisum sativum [4]) |
| --- | --- | --- | --- | --- | --- | --- | --- | --- | --- | --- |
| CCOP(=O)(OCC)[Se]c1ccccc1 | 30.2 mm | 31.6 mm | Non-toxic | Non-toxic | 34 mm | Non-toxic | Non-toxic | 32.1 mm | 24.3 mm | Non-toxic |
| COP(=O)(OC)[Se]c1ccccc1 | 28.4 mm | 22.1 mm |  |  | 28.3 mm |  |  | 25.6 mm | 22.5 mm |  |
| O=P(OCc1ccccc1)(OCc1ccccc1)[Se]c1ccccc1 | 20.3 mm | 23.4 mm |  |  | 25.9 mm |  |  | 24.3 mm | 27.3 mm |  |
| CC(C)OP(=O)(OC(C)C)[Se]c1ccccc1 | 30.5 mm | 33.1 mm | Non-toxic | Non-toxic | 38.6 mm | Non-toxic | Non-toxic | 33.4 mm | 35.1 mm | Non-toxic |
| CCOP(=O)(OCC)Sc1ccccc1 | 22.5 mm | 20.6 mm | Non-toxic | Non-toxic | 26.4 mm | Non-toxic | Non-toxic | 23.6 mm | 21 mm | Non-toxic |
| O=P(OCc1ccccc1)(OCc1ccccc1)Sc1ccccc1 | 25.1 mm | 19.8 mm |  |  | 28.1 mm |  |  | 25.4 mm | 22.9 mm |  |
| O=C(N[C@H](CO)[C@H](O)c1ccc([N+](=O)[O-])cc1)C(Cl)Cl [CHLORAMPHENICOL] | 30.9 mm | 33.4 mm |  |  |  |  |  | 33.6 mm | 35 mm |  |
